Mdm2-MdmX inh = inhibitors of human Mdm2-MdmX association, primary screen, cell-based, luminescence, split luciferase, SaOS-2, uHTS. Protein Mdm4 (Homo sapiens) + E3 ubiquitin-protein ligase Mdm2 (Homo sapiens), …. SaOS-2 split-luciferase Mdm2/MdmX complementation. inhibition, % at 8 µM. actives 3% (n = 330,000). AID 485346, 2010;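 active = inhibition of at least 50% at 8 µM in the primary screen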
Target sequence (O15151 whole entry, looked up): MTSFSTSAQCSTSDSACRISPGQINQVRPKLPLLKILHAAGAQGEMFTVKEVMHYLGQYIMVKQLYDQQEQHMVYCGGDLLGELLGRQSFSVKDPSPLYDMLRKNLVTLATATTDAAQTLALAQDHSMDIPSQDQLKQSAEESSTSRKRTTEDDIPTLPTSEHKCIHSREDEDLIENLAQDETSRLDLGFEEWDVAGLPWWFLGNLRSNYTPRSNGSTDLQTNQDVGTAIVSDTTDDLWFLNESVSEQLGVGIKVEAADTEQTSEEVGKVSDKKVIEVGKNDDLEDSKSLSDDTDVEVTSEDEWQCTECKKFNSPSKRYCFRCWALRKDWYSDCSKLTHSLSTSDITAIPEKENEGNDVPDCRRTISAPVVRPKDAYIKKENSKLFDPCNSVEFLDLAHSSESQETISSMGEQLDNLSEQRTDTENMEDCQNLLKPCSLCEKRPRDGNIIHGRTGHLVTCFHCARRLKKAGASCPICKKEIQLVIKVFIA
Target sequence (Q00987 whole entry, looked up): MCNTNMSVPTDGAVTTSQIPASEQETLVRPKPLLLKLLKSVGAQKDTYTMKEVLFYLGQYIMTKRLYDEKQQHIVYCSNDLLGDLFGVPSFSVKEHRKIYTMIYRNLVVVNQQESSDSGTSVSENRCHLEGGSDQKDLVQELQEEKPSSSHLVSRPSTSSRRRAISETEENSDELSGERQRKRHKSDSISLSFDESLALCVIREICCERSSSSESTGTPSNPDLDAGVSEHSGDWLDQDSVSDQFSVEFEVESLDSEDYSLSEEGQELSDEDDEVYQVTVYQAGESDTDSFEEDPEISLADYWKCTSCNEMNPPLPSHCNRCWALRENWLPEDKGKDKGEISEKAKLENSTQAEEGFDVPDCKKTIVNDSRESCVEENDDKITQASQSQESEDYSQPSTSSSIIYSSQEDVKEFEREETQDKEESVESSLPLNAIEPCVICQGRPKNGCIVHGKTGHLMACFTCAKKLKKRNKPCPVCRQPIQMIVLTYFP
SKKanGAS inh = S. pyogenes SKKanGAS growth inhibitors in kanamycin, primary screen, streptokinase expression inhibitor project, SKKanGAS strain, BacTiter-Glo luminescence | 6 h | inhibition, % at 7.5 µM | actives 1.3% (n = 300,000) | AID 1662, 2009;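 active = mean replicate score, as percent of positive control median, at least 50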;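 also: strain carries kanamycin resistance gene driven by streptokinase promoter and grows in 40 µg/ml kanamycin; loss of luminescence reflects streptokinase promoter inhibition or plain growth inhibition; 0% = median of DMSO wells and 100% = positive control at its reference dose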
T cruzi repl = inhibitors of intracellular T. cruzi growth, primary screen, luminescence, NIH3T3 host cells; inhibition, % (no concentration beside the values); T. cruzi beta-gal in NIH3T3, 90 h; actives 1.4% (n = 300,000);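 active = mean inhibition across valid replicates above about 55%, limit read from the data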;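 also: signal also drops with host cell toxicity which is not excluded here; 0% = plate median of DMSO wells and 100% = zero luminescence signal; higher percent means less beta-gal luminescence so fewer parasites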
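compound dosing = single 50 nL compound addition per well in DMSO | material = NIH/3T3 host cells with β-galactosidase reporter T. cruzi | input = 5,000 host fibroblasts per well | timing = ≥90 h infection period, 3 h prior cell attachment | read-out basis = percent inhibition of parasite-derived β-gal signal | detection = GalScreen β-gal luminescence, detergent lysis, 60 min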
L major viab = Leishmania major promastigote growth inhibition, primary screen; inhibition, % at 10 µM; Leishmania major promastigotes, resazurin fluorescence viability; actives 9% (n = 200,000); in the data active = inhibition above about 50%;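 also: promastigotes grown with compound for 44 hours at 28 °C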
CSC inhib = cancer stem cell viability inhibitors, primary screen, luminescence; cancer stem cell-like cells viability; inhibition, % at 7.5 µM; AID 2717, 2010; actives 1.1% (n = 300,000); in the data active = inhibition above about 75%; tested in HMLE shEcad cells
Beta cell apopt = inhibitors of cytokine-induced beta cell apoptosis, primary screen, luminescence; protection from apoptosis, % (test concentration not listed); INS-1E cytokine-induced death, ATP luminescence, 48 h; percent of positive-control rescue, neutral wells zero; actives 0.8% (n = 300,000);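 active = Every replicate reaches about 75%, or at least half do and their mean reaches it too, limit read from the data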;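 also: 0% = cytokine-treated negative control wells and 100% = positive control rescue; higher means more ATP so stronger rescue from cytokine killing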
* hit, by the source's call; ? = inconclusive; / = no result shown. Only some compounds are listed: those with a hit (about 9.4% of all), similar ones and a draw of the others.

SMILES	Mdm2-MdmX inh	SKKanGAS inh	T cruzi repl	L major viab	CSC inhib	Beta cell apopt
CN(CC(O)COc1ccc(OCC(O)CN(C)C2CCCCC2)cc1)C1CCCCC1 (stereo not given)	47.4	-6.9	14.3	63.1*	4.0	-15.5
COC(=O)c1ccc(C(=O)Nc2ccc(C(C)C)cc2N)cc1	-18.3	-1.9	47.7	-1.2	-24.0	0.2
COc1cc(OC)c(CN2CCC(CO)(CCOc3ccccc3)CC2)c(OC)c1	-1.2	-0.8	48.7	2.2	17.4	7.0
COCCN(C(=O)COC(=O)C1CCC(C(C)(C)C)CC1)c1c(N)n(Cc2ccccc2)c(=O)[nH]c1=O (stereo not given)	26.0	0.2	7.8	/	-4.0	106.3*
Cc1ccc(N=Nc2ccc(O)cc2)c(Br)c1	-281.9	6.5	5.0	/	86.8*	8.3
COC(=O)c1c(NC(=O)COC(=O)[C@@H](NS(=O)(=O)c2ccc(C)cc2)C(C)C)sc2c1CCC2	25.7	30.6	15.2	94.3*	7.4	10.3
CSc1ncccc1C(=O)Nc1ccc(S(=O)(=O)NC2=NCCCCC2)cc1	-0.3	-1.9	-5.4	-0.6	5.4	-6.3
COc1ccc(/C=N/N2CCN(C3c4ccccc4-c4ccccc43)CC2)cc1O	-3.0	-3.2	-7.1	66.8*	36.0	/
CCOC(=O)[C@@H]1[C@H]2COc3cc(OC)ccc3[C@H]2N2C(=O)N(c3ccc(C)cc3)C(=O)[C@]12C	15.3	/	/	/	-11.3	-1.8
O=C(/C=C1\SC(=O)N(CC(=O)Nc2ccc(Cl)cc2)C1=O)Nc1ccc(F)cc1	-1.6	-6.0	-13.7	22.3	-4.6	/
COc1cccc(CN2CCNC(=O)C2CC(=O)NC2CCCCCCC2)c1 (stereo not given)	21.3	-14.4	10.5	/	10.5	3.4
CC(C)Cn1c(C(C)C)nc([N+](=O)[O-])c1Sc1ccc(Cl)cn1	27.6	5.8	5.0	41.3	18.6	-6.9
O=C(Cc1ccc(Cl)cc1)Nc1ccc2c(c1)C(=O)NC2=O	18.0	1.8	-7.4	-3.8	91.3*	118.5*
NC(=O)N/N=C(/CCCCCC/C(=N\NC(N)=O)c1ccccc1)c1ccccc1	25.2	52.9*	9.3	/	3.6	9.0
O=C(OC(C(=O)Nc1ccc(Cl)cc1C(F)(F)F)c1ccccc1)c1c(Cl)cccc1Cl (stereo not given)	-3.8	16.1	23.3	8.8	8.0	0.6
COc1ccccc1N(CC(=O)Nc1cccc(C(F)(F)F)c1)S(C)(=O)=O	-7.3	?	2.9	3.7	-1.7	/
COc1cc(C2C(C#N)=C(N)N(Nc3ccccc3)C3=C2C(=O)CC(C)(C)C3)ccc1OCc1ccccc1 (stereo not given)	9.4	25.7	36.3	100.0*	23.4	11.1
CN(C(=O)c1ccc(C#N)cc1)c1nnc(-c2cnccn2)s1	-1.4	-5.1	5.4	/	-14.0	-1.4
CCOC(=O)c1ccc(Oc2cc(C)nc(Cl)n2)cc1	7.9	8.0	-11.4	/	-4.3	-5.0
CN(C)c1ccc(C=Nc2ccc(N(C)C)cc2)cc1	-1.0	-7.1	3.5	71.1*	1.7	16.4
CCOC(=O)N1CCN(CC(O)c2ccc3cc[nH]c3c2)CC1 (stereo not given)	16.7	-5.1	-20.2	70.2*	-0.6	-1.3
O=C(CCC(=O)c1ccc(F)cc1)Nc1cccc(S(=O)(=O)Nc2cccc(Cl)c2)c1	20.2	12.1	-2.3	69.2*	42.1	-3.8
CC1CCCN(CC(O)COC(c2ccccc2)c2ccccc2)C1 (stereo not given)	21.4	-6.9	-1.6	99.3*	3.8	-1.2
O=C(COCc1cc(-c2ccc3c(c2)OCO3)on1)N1CCN(c2cccc(C(F)(F)F)c2)CC1	13.3	10.5	-1.6	/	119.3*	-12.9
COc1ccccc1Cn1c(=O)c2ccccc2n2c(SCc3csc(C)n3)nnc12	14.8	7.7	35.5	5.4	-6.3	10.6
SMILES	Mdm2-MdmX inh	SKKanGAS inh	T cruzi repl	L major viab	CSC inhib	Beta cell apopt
C=CCc1c(C)nc2ccc(C(=O)OCC)cc2c1Cl	3.1	3.6	13.3	14.1	-7.3	/
COc1ccc(NC(=S)NNc2ccc(S(=O)(=O)Nc3ccccc3C(=O)O)cc2[N+](=O)[O-])cc1	4.6	15.5	5.0	/	21.2	12.4
CCC(C)(C)NC(=O)CN(Cc1ccc(F)cc1)C(=O)CCC(=O)Nc1ccccn1	-12.5	-0.2	14.0	/	1.1	-1.0
CCNC(=S)NCc1ccc(OC)c(OC)c1	24.8	-2.7	-10.5	0.1	-6.2	-7.7
Cc1ccc(S(=O)(=O)N(Cc2ccccc2)Cc2ccco2)cc1	-11.8	12.2	33.6	88.4*	/	6.8
COc1ccc(CN2CCCC(CNC(=O)c3ccc(F)cc3)C2)c(F)c1 (stereo not given)	-1.8	6.6	35.8	88.7*	8.9	-5.8
Oc1ccc(/C=N/NC(=S)Nc2cccnc2)c(O)c1O	/	-1.9	29.8	/	/	/
COc1ccc(CC(=O)Nc2cccc(S(=O)(=O)N3CCCCC3)c2)cc1	14.2	/	/	/	/	/
COc1ccc(C(=O)OCN2C(=O)c3ccccc3C2=O)cc1	-0.1	-2.2	-5.1	0.6	-1.2	-1.5
CCCCC1CCC(C(=O)OCC(=O)Nc2ccc(S(N)(=O)=O)cc2)CC1 (stereo not given)	-6.5	-7.0	-11.7	52.0*	9.5	-3.6
CC1Cc2ccccc2N1C(=O)CSc1ncccn1 (stereo not given)	18.9	-1.0	-4.0	/	-4.4	1.8
CC1=NN(c2ccccc2)C(=O)/C1=C\c1c(C)[nH]n(-c2ccccc2)c1=O	-4.0	12.3	2.0	-6.3	-1.7	-2.9
Cc1cc(C)c2oc(C(=O)NC3CCS(=O)(=O)C3)cc(=O)c2c1 (stereo not given)	11.2	21.0	-2.8	/	-4.0	-7.4
COCC(C)n1c(SCc2ccc(C(=O)OC)cc2)nc2ccccc2c1=O (stereo not given)	-3.6	4.4	6.3	/	-17.9	11.7
O=C(c1cc(-c2cccs2)nc2ccccc12)N1CCN(c2ccccc2O)CC1	23.5	68.2*	6.8	11.8	-2.0	4.4
OC/C(Br)=C(\Br)CO	12.3	/	/	/	-10.4	-2.7
O=C(NCc1ccccc1)NC1(C(=O)N2CCN(c3ccccc3)CC2)CCCCC1	10.6	2.0	3.4	53.9*	7.7	0.0
CCN(CC)c1ccc(NC(=O)COc2ccc(N(C)S(=O)(=O)c3cccs3)cc2)cc1	37.2	2.4	60.5*	-2.5	18.8	0.4
Cc1nc2ccccc2c(=O)n1/N=C/c1ccc2ccccc2c1O	37.5	54.9*	24.0	/	20.2	115.3*
c1ccc(N2CCN(c3nc(NCc4ccco4)c4ccccc4n3)CC2)cc1	27.4	-2.5	55.1*	97.9*	46.3	-1.6
COc1ccc(/C=C/C(=O)OCC(=O)NC(C)CCc2ccccc2)cc1OC (stereo not given)	9.7	/	/	/	1.4	-4.6
COC(=O)c1cc(-c2cccc(OC)c2)c2c(=O)[nH]c(=O)n(C)c2n1	28.7	62.3*	8.7	/	6.2	-7.1
Cc1ccc(NC(=S)N(CCN(C)C)Cc2cc3cccc(C)c3[nH]c2=O)cc1	-16.1	3.9	5.7	26.6	-17.8	-5.8
Cc1cc(NC(=O)c2ccccc2F)n(C(C)(C)C)n1	2.8	-2.3	-16.5	/	-0.3	-2.8

Compound activity from PubChem BioAssay.
